ChEMBL document CHEMBL5705892, “MK-2206, an allosteric Akt inhibitor, enhances antitumor efficacy by standard chemotherapeutic agents or molecular targeted drugs in vitro and in vivo” (Mol Cancer Ther, 2010)
Calls of active or inactive are those of the source. No cut-off for these calls is given here.

Tests used:
SK-BR-3 [1] = experiment: Synergistic antiproliferative activity against human SK-BR-3 cells assessed as combination index at ED50 measured after 72 hrs in presence of lapatinib by celltiter-glo assay; format: functional
SK-BR-3 [2] = experiment: Antiproliferative activity against human SK-BR-3 cells assessed as reduction in cell proliferation measured after 72 hrs by celltiter-glo assay; format: functional, cell-based; conditions: SK-BR-3, 72 h
Method in brief: (§1)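 Cells in RPMI 1640 with 10% heat-inactivated FBS at 37°C and 5% CO₂ were seeded at 2 to 3 × 10³ per well. […] Growth was read as cellular ATP by CellTiter-Glo.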

HCC1954 = experiment: Synergistic antiproliferative activity against human HCC1954 cells assessed as combination index at ED50 measured after 72 hrs in presence of lapatinib by celltiter-glo assay; format: functional
Method in brief: (§2)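 Cells grown in RPMI 1640 with 10% heat-inactivated FBS at 37°C, 5% CO₂. Seeded at 2 to 3 × 10³ per well; drugs added 24 h later. […] Viability read as cellular ATP by CellTiter-Glo. CI calculated by Chou–Talalay from median-effect plots at ED50, ED75 and ED90.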

BT-20 = experiment: Synergistic antiproliferative activity against human BT-20 cells assessed as combination index at ED90 measured after 72 hrs in presence of docetaxel by celltiter-glo assay; format: functional; method in brief: as §2
A2780 [3] = experiment: Synergistic antiproliferative activity against human A2780 cells assessed as combination index at ED75 measured after 72 hrs in presence of 5-FU by celltiter-glo assay; format: functional
Method in brief: (§3)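 Cells were seeded at 2–3 × 10³ per well in RPMI 1640 with 10% FBS. At 24 h, MK-2206 and the partner drug were added simultaneously at constant concentration ratios spanning each agent's IC₅₀, for 72 h. Growth was read as cellular ATP by CellTiter-Glo. CI was taken from median-effect plots of each agent alone and in combination (Chou–Talalay), at ED₅₀, ED₇₅ and ED₉₀.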

[4] = biological target: RAC-alpha serine/threonine-protein kinase (Homo sapiens) (UniProt P31749); experiment: Inhibition of AKT in human HCC827 cells assessed as reduction in S6 phosphorylation at S240/S244 residues at 5 umol/L measured after 5 hrs in presence of erlotinib by Western blot analysis; format: cell-based; conditions: dose 5.0 µmol/L
SK-BR-3 [5] = experiment: Synergistic antiproliferative activity against lapatinib pretreated human SK-BR-3 cells assessed as combination index at ED90 measured after 72 hrs by celltiter-glo assay; format: functional
MDA-MB-453 = experiment: Synergistic antiproliferative activity against human MDA-MB-453 cells assessed as combination index at ED75 measured after 72 hrs in presence of docetaxel by celltiter-glo assay; format: functional; method in brief: as §2
SK-OV-3 = experiment: Antitumor activity against human SK-OV-3 cells xenografted in po dosed CB17/icr SCID mouse assessed as tumor growth inhibition administered 3 times per week for 2 weeks starting 2 hrs post lapatinib treatment and measured twice a week during compound dosing by caliper method; format: functional, organism-based; conditions: dose 60-120 mg/kg
Method in brief: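 SK-OV-3 cells were implanted s.c. into female C.B-17/ICR-scid mice, which were randomized at 0.13 cm³, n = 5. Lapatinib (water) was given at 100 mg/kg po on days 0–4 and 7–11. MK-2206 (30% Captisol) was given at 60 or 120 mg/kg po on days 0, 2, 4, 7, 9, 11. Tumor volume by calipers twice weekly.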

A2780 [6] = experiment: Synergistic antiproliferative activity against human A2780 cells assessed as combination index at ED90 measured after 72 hrs in presence of gemcitabine by celltiter-glo assay; format: functional; method in brief: as §3
[7] = Toxicity in human NCI-H292 cells xenografted CD-1 mouse assessed as death at 120 mg/kg, po administered 3 times per week for 2 weeks and measured during compound dosing; format: organism-based; conditions: in vivo, 336 h
Method in brief: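 NCI-H292 cells in 50% Matrigel/PBS injected s.c. into flank of female CD1-nude mice; dosing began after 2 wk at mean tumour 0.2 cm³, n = 5/group. […] Body weight and signs monitored; treatment ended day 16.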

NCI-H661 = experiment: Synergistic antiproliferative activity against human NCI-H661 cells assessed as combination index at ED25 to ED90 measured after 72 hrs in presence of gemcitabine by celltiter-glo assay; format: functional
Calu-6 = experiment: Antiproliferative activity against human Calu-6 cells assessed as reduction in cell proliferation measured after 72 hrs by celltiter-glo assay; format: functional, cell-based; conditions: Calu-6, 72 h; method in brief: as §1
[8] = Toxicity in human NCI-H460 cells xenografted CD1 nude mouse assessed as body weight loss at 120 mg/kg, po administered 3 times per week for 2 weeks in presence of carboplatin measured during compound dosing relative to control; format: organism-based; conditions: in vivo, 336 h
Method in brief: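 Female CD1-nude mice with s.c. NCI-H460 tumours (50% Matrigel/50% PBS), randomized at mean 0.2 cm³, n=5/group, dosing from 12 d post-implant. Body weight monitored against vehicle-only controls.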

NCI-H1703 = experiment: Induction of apoptosis in human NCI-H1703 cells assessed as fold induction of capsase-3/7 activity measured after 24 to 48 hrs in presence of gemcitabine by caspase-glo 3/7 assay; format: functional; conditions: time 24-48 hrs
[9] = Toxicity in human PC-3 cells xenografted CD1 nude mouse assessed as body weight loss at 120 mg/kg, po administered 3 times per week for 2 weeks starting 24 hrs post docetaxel treatment and measured during compound dosing relative to control; format: organism-based; conditions: in vivo, 336 h
Method in brief: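 Male CD1-nude mice with s.c. PC-3 tumours (50% Matrigel/50% PBS, left flank), randomized at mean 0.2 cm³, n=5/group, treated from 25 d post-implant. Body weight monitored versus vehicle-only controls.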

NCI-H460 [10] = experiment: Synergistic antiproliferative activity against human NCI-H460 cells assessed as combination index at ED90 measured after 72 hrs in presence of carboplatin by celltiter-glo assay; format: functional
NCI-H460 [11] = experiment: Synergistic antiproliferative activity against human NCI-H460 cells assessed as combination index at ED50 measured after 72 hrs in presence of 5-FU by celltiter-glo assay; format: functional
UMC-11 = experiment: Induction of apoptosis in human UMC-11 cells assessed as fold induction of capsase-3/7 activity measured after 24 to 48 hrs in presence of gemcitabine by caspase-glo 3/7 assay; format: functional; conditions: time 24-48 hrs
[12] = biological target: RAC-alpha serine/threonine-protein kinase (Homo sapiens) (UniProt P31749); experiment: Inhibition of AKT in human HCC70 cells assessed as reduction in S6 phosphorylation at S240/S244 residues at 1 umol/L by Western blot analysis; format: cell-based; conditions: dose 1.0 µmol/L, time 3-24 hrs
Method in brief: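 HCC70 cells at ~70% confluence were exposed to 10 µmol/L lapatinib, 1 µmol/L MK-2206, or both, for 0, 3, 6, 12 or 24 h. Lysates were prepared in Triton X-100/Tris buffer (pH 7.5) with protease and phosphatase inhibitors. Immunoblots after SDS-PAGE and nitrocellulose transfer were probed for pAkt and pS6.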

PC-3 = experiment: Antitumor activity against human PC-3 cells xenografted in CD1 nude mouse assessed as tumor growth inhibition at 120 mg/kg, po administered 3 times per week for 2 weeks starting 24 hrs post docetaxel treatment and measured during compound dosing by caliper method; format: functional, organism-based
Method in brief: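 Male CD1-nude mice received s.c. PC-3 cells and were treated from day 25 after implant, at 0.2 cm³, n = 5. Docetaxel (0.73% ethanol in saline) was given at 5 mg/kg i.v. on day 0. MK-2206 (30% Captisol) was given at 120 mg/kg po on days 1, 3, 5, 8, 10, 12. Caliper volume twice weekly.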

Sequence of RAC-alpha serine/threonine-protein kinase (Homo sapiens) (P31749 whole entry): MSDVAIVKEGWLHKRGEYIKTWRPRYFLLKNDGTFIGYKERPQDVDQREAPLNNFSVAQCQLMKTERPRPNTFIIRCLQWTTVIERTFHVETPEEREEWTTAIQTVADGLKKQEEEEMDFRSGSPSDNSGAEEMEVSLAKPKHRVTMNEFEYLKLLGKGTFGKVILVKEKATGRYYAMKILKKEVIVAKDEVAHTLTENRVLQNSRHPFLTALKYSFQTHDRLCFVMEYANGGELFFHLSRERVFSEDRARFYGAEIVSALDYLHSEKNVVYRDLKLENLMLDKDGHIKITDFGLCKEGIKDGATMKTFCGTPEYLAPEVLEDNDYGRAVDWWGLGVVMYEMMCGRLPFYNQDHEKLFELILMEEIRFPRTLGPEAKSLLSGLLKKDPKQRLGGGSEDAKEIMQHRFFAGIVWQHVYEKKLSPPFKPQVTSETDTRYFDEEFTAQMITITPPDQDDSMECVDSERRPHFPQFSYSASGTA

Cl.NC1(c2ccc(-c3nc4ccn5c(=O)[nH]nc5c4cc3-c3ccccc3)cc2)CCC1
CI50 (SK-BR-3 [1]): 0.43 | IC50 (SK-BR-3 [2]): 0.1 µM | CI50 (HCC1954): 0.18 | CI90 (BT-20): 0.5 | CI75 (A2780 [3]): 0.54 | inhibition [4]: Active | CI90 (SK-BR-3 [5]): 0.18 | CI75 (MDA-MB-453): 0.6 | TGI (SK-OV-3): Dose-Dependent Effect | CI90 (A2780 [6]): 0.39 | Activity [7]: Non-Toxic | CI (NCI-H661): 0.53 | IC50 (Calu-6): 28.6 µM | Activity [8]: 7% | fold change (FC) (NCI-H1703): 1.5 | Activity [9]: 9% | CI90 (NCI-H460 [10]): 0.37 | CI50 (NCI-H460 [11]): 0.66 | fold change (FC) (UMC-11): 1.2 | inhibition [12]: Dose-Dependent Effect | TGI (PC-3): Active
